A value given as a limit tells only on which side of the number the result lay.

The term GI50 denotes the concentration at which growth is held to half of that of the control. A lower GI50 goes with greater sensitivity of the cells. The TGI is the concentration at which net growth stops. Low values mean greater sensitivity of the cells, high ones lower sensitivity of the cells. By LC50 is commonly meant the concentration lethal to half of the exposed cells or organisms. A lower LC50 goes with a more lethal substance.

Data set [1] concerns RPMI-8226. The data set can be described thus: Growth inhibition of human RPMI8226 cells incubated for 48 hrs by sulforhodamine B assay. Type of data set: functional. The conditions noted are these: RPMI-8226, 48 h; for CC50: read-out: LC50 (the source's name). The procedure, abridged:
(§1)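 NCI 60 human tumour cell line panel, five-dose study at 0.01, 0.1, 1, 10 and 100 µM, 48 h incubation. Sulforhodamine B protein-binding dye end point. GI50 (50% decrease in net cell growth), TGI (total growth inhibition) and LC50 (net 50% loss of initial cells) read from log concentration versus % growth inhibition curves.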

Data set [2] has as its system HCT-116. The experiment in a line: Growth inhibition of human HCT116 cells incubated for 48 hrs by sulforhodamine B assay. The class given is functional. As to conditions: HCT-116, 48 h; for CC50: read-out: LC50 (the source's name). The method in brief: (§2)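 NCI-60 five-dose screen at 0.01, 0.1, 1, 10 and 100 µM, 48 h incubation, sulforhodamine B end point. GI50 (50% decrease in net growth), TGI (total growth inhibition) and LC50 (net 50% loss of initial cells) taken from log concentration versus % growth inhibition curves.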
Background: Sulforhodamine B stains cellular protein and so reports cell mass.

Data set [3] relates to SK-MEL-28. The data set can be described thus: Growth inhibition of human SK-MEL-28 cells incubated for 48 hrs by sulforhodamine B assay. As to conditions: SK-MEL-28, 48 h. Type of data set: functional. The procedure, abridged:
as §1

The test system of data set [4] is NHDF. The data set can be described thus: (§3) Growth inhibition of human NHDF after 72 hrs by CellTiter-Glo luminescent cell viability assay. The class given is cell-based. As to conditions: nhdf, 72 h.
Data set [5] has as its system Malme-3M. The data set can be described thus: Growth inhibition of human MALME-3M cells incubated for 48 hrs by sulforhodamine B assay. Type of data set: functional. The method in brief:
as §2

A short description of data set [6]: as §3. The class given is cell-based. The conditions noted are these: NHDF cells.

With `C=C1CC[C@@H]2[C@](C)(COC(C)=O)[C@H](OC(C)=O)CC[C@@]2(C)[C@H]1CC(Nc1ccc(S(=O)(=O)Nc2ncccn2)cc1)C1=CCOC1=O` (stereo partly drawn), in data set [1], the GI50 stood at 540 nM, the TGI amounted to 3.12 µM and the CC50 was more than 100 µM. For the same compound, in data set [2], the GI50 came to 870 nM, net growth stopped (TGI) at 2490 nM and the CC50 was found to be 6.51 µM. Also, in data set [3], the GI50 was 1690 nM, the LC50 (50% net cell kill) worked out at 6.2 µM and total growth inhibition (TGI) required 3.24 µM. For the same compound, in data set [4], the “growth inhibition (GI)” value is recorded as “Non-Toxic”.

As for `C=C1CC[C@@H]2[C@](C)(COC(C)=O)[C@H](OC(C)=O)CC[C@@]2(C)[C@H]1CC(Nc1ccc(S(=O)(=O)Nc2ccc(Cl)nn2)cc1)C1=CCOC1=O` (stereo partly drawn), the GI50 in data set [1] turned out to be 440 nM; in data set [2], 1080 nM; in data set [5], 1720 nM; in data set [3], 1680 nM. Further, the TGI came to 3.04 µM in data set [1], 2320 nM in data set [2], 3.9 µM in data set [5] and 3.46 µM in data set [3]. Besides, the CC50 in data set [1] was more than 100 µM; in data set [2], 4.96 µM; in data set [5] (read-out: LC50 (the source's name)), 8.84 µM. Further, in data set [3], the LC50 (50% net cell kill) was found to be 7.13 µM. The same compound returned a GI50 at 72 h in data set [6] of 1540 nM. Moreover, in data set [4], the LC50 amounted to 3.496358 µM.

Take `C=C1CC[C@@H]2[C@](C)(COC(C)=O)[C@H](OC(C)=O)CC[C@@]2(C)[C@H]1CC(Nc1ccc(S(=O)(=O)Nc2nccc(C)n2)cc1)C1=CCOC1=O` (stereo partly drawn): in data set [1], the GI50 turned out to be 1950 nM, the TGI is 6.84 µM and the CC50 was more than 100 µM. For the same compound, in data set [2], growth was halved (GI50) at 1600 nM, the TGI turned out to be 3560 nM and the CC50 was 7.96 µM. In data set [3], this compound gave a GI50 of 2830 nM, an LC50 (50% net cell kill) of 36.3 µM and a TGI of 10.1 µM.

Regarding `C=C1CC[C@@H]2[C@](C)(COC(C)=O)[C@H](OC(C)=O)CC[C@@]2(C)[C@H]1CC(Nc1ccc(S(=O)(=O)Nc2nccs2)cc1)C1=CCOC1=O` (stereo partly drawn), in data set [1], the GI50 amounted to 2490 nM, total growth inhibition (TGI) required 7.62 µM and the CC50 is more than 100 µM. Also, in data set [2], the GI50 turned out to be 1750 nM, net growth stopped (TGI) at 3750 nM and the CC50 was found to be 8 µM. In data set [3], this compound registered a GI50 of 3950 nM, an LC50 (50% net cell kill) of 41.8 µM and a TGI of 15.1 µM.

With `C=C1CC[C@@H]2[C@](C)(COC(C)=O)[C@H](OC(C)=O)CC[C@@]2(C)[C@H]1CC(Nc1ccc(S(=O)(=O)Nc2cc(C)on2)cc1)C1=CCOC1=O` (stereo partly drawn), in data set [1], the GI50 was found to be 1540 nM, the TGI came out at 5.42 µM and the CC50 was more than 100 µM. Moreover, in data set [2], halving of growth (GI50) required 1120 nM, net growth stopped (TGI) at 2390 nM and the CC50 worked out at 5.1 µM. In data set [5], this compound returned a GI50 of 1890 nM and a TGI of 4 µM. In data set [3], this compound displayed a GI50 of 2020 nM, an LC50 (50% net cell kill) of 9.2 µM and a TGI of 4.31 µM.

Source of the values: ChEMBL document CHEMBL4033712, “Synthesis and biological evaluation of new C-12(α/β)-(N-) sulfamoyl-phenylamino-14-deoxy-andrographolide derivatives as potent anti-cancer agents” (Bioorg Med Chem Lett, 2017).
